For one experiment, the system named is HCT-116. Put plainly: Growth inhibition of human HCT-116 cells at 10 uM incubated for 24 hrs by MTT assay relative to control. The conditions noted are these: read-out: GI. It is filed as functional. The procedure, abridged:
(§1)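 Cells seeded at 1 × 10^4 per well, cultured overnight, then exposed to 10 μM compound or DMSO (negative control) for 24 h. After a PBS wash, MTT (2 mg/ml) was added for 4 h at 37°C and formazan dissolved in DMSO. OD read at 570 nm. Growth inhibition = 1 − (OD treated/OD control); at least three independent experiments.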
Background: Formazan colour is commonly taken as a measure of viable cells.

A further experiment concerns HT-29. Nature of the experiment: Growth inhibition of human HT-29 cells at 10 uM incubated for 24 hrs by MTT assay relative to control. As to conditions: read-out: GI. It is filed as functional. The essentials:
as §1

The next experiment concerns K562. Put plainly: Growth inhibition of human K562 cells at 10 uM incubated for 24 hrs by MTT assay relative to control. The format is functional. The conditions noted are these: read-out: GI. The procedure, abridged: as §1
Another experiment concerns KG-1. Nature of the experiment: Growth inhibition of human KG-1 cells at 10 uM incubated for 24 hrs by MTT assay relative to control. It is filed as functional. As to conditions: KG-1, 24 h. The procedure, abridged:
as §1

Experiment [1] deals with A498. Nature of the experiment: Growth inhibition of human A498 cells at 10 uM incubated for 24 hrs by MTT assay relative to control. As to conditions: read-out: GI. It is filed as functional. The essentials: as §1
Experiment [2] relates to CAKI-1. Nature of the experiment: Growth inhibition of human CAKI-1 cells at 10 uM incubated for 24 hrs by MTT assay relative to control. It is filed as functional. As to conditions: read-out: GI. The essentials: as §1
For experiment [3], the system named is A498. Put plainly: Antiproliferative activity against human A498 cells assessed as cell growth inhibition incubated for 24 hrs by MTT assay. The format is functional, cell-based. The conditions noted are these: A498, 24 h.
Experiment [4] has as its system CAKI-1. Put plainly: Antiproliferative activity against human CAKI-1 cells assessed as cell growth inhibition incubated for 24 hrs by MTT assay. It is filed as functional, cell-based. As to conditions: CAKI-1, 24 h.
The next experiment addresses Histone deacetylase 1 (Homo sapiens, UniProt Q13547). Put plainly: Inhibition of human full-length recombinant HDAC1 preincubated for 5 mins followed by HDAC substrate addition and further incubated for 45 mins by fluorescence microplate reader assay.
Experiment [5] addresses T1, Histone deacetylase 2 (Homo sapiens, UniProt Q92769). Nature of the experiment: Inhibition of human full-length recombinant HDAC2 preincubated for 5 mins followed by HDAC substrate addition and further incubated for 45 mins by fluorescence microplate reader assay.
The next experiment addresses Histone deacetylase 3 (Homo sapiens, UniProt O15379). Nature of the experiment: Inhibition of human full-length recombinant HDAC3 preincubated for 5 mins followed by HDAC substrate addition and further incubated for 45 mins by fluorescence microplate reader assay.
Experiment [6] concerns the target T2, Protein deacetylase HDAC6 (Homo sapiens, UniProt Q9UBN7).
T2 sequence (Q9UBN7 whole entry): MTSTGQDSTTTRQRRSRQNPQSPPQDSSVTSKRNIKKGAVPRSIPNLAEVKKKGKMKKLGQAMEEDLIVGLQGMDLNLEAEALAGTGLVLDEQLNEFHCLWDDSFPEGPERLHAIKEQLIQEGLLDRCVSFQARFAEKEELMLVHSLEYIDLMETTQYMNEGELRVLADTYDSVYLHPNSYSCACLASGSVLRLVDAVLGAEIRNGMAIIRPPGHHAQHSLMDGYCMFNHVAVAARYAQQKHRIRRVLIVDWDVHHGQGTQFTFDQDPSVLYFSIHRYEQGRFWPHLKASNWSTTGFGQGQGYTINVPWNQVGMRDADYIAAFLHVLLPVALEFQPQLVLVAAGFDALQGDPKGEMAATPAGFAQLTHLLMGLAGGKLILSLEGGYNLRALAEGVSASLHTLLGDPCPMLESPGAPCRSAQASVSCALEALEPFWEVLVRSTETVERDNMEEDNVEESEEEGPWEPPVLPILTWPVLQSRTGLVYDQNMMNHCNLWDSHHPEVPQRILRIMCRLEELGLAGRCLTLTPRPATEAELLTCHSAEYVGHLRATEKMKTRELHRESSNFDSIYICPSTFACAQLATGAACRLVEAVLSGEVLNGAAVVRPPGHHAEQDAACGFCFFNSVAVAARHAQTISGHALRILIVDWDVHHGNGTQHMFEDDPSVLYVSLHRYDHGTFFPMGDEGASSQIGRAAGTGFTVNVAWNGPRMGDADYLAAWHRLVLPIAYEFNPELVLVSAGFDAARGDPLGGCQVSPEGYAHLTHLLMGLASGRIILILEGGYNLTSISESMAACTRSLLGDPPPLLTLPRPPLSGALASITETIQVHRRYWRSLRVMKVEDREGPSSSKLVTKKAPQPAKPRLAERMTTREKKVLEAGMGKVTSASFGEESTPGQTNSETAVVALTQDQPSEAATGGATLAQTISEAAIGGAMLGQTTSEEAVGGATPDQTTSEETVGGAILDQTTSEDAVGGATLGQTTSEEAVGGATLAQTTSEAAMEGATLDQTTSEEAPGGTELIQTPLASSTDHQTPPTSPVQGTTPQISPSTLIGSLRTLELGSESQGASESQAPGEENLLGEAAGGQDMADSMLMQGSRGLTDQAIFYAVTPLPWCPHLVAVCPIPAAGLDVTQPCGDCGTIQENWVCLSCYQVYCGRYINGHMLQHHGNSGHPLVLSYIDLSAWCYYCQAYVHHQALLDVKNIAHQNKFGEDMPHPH
Nature of the experiment: Inhibition of human full-length recombinant HDAC6 preincubated for 5 mins followed by HDAC substrate addition and further incubated for 45 mins by fluorescence microplate reader assay.

A further experiment addresses T3, Histone deacetylase 8 (Homo sapiens, UniProt Q9BY41).
T3 sequence (Q9BY41 whole entry): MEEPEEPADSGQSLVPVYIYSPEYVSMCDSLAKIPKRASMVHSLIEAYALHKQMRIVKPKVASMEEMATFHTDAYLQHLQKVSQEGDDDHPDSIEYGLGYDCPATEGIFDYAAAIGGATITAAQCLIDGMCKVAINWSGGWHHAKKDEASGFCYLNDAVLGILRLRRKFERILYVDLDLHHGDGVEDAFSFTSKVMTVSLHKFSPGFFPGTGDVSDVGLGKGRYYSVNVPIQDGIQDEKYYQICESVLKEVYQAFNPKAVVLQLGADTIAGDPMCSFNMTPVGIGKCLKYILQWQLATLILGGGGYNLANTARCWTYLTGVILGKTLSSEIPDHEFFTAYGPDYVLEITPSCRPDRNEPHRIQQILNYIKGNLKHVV
Put plainly: Inhibition of human full-length recombinant C-terminal His-tagged HDAC8 expressed in baculovirus infected Sf9 insect cells preincubated for 5 mins followed by HDAC substrate addition and further incubated for 45 mins by fluorescence microplate reader assay.

In experiment [7] the target is T4, Focal adhesion kinase 1 (Homo sapiens, UniProt Q05397). Put plainly: Inhibition of FAK (unknown origin) by FRET-based Z'-Lyte assay. The procedure, abridged: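 Recombinant FAK kinase activity measured with the FRET-based Z'-LYTE format; the same platform was used for a kinase panel (FAK, FLT, FRK, IGF-1R, BTK). IC50 values determined.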
Target sequence in this assay (Q05397 whole entry): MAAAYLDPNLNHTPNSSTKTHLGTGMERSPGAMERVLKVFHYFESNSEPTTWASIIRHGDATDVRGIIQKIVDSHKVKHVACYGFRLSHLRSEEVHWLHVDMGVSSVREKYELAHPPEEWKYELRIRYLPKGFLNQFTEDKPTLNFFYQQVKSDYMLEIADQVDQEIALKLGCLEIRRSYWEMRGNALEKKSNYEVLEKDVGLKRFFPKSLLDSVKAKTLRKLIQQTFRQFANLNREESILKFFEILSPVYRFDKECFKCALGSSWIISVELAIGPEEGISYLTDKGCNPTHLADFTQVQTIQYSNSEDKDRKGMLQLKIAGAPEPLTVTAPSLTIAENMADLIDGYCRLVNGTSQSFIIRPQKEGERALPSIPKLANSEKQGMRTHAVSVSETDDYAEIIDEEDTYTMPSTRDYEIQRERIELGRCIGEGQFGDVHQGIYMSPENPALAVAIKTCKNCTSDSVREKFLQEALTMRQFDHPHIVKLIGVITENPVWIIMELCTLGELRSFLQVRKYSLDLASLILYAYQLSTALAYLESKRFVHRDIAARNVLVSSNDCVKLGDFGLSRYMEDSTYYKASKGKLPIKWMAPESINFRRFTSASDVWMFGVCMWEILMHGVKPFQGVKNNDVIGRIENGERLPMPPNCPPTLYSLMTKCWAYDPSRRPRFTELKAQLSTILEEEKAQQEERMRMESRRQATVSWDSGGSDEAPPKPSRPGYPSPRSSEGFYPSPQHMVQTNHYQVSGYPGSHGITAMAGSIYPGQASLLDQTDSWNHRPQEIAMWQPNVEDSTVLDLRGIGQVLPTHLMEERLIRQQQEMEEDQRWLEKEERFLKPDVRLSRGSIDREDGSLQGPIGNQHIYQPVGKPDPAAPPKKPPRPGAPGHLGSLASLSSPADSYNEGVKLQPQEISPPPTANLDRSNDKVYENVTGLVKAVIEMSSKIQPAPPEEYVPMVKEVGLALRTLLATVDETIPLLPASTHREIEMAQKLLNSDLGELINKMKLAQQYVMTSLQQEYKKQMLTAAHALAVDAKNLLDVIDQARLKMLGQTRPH
Experiment [8] has as its target T1, Histone deacetylase 2. Put plainly: Inhibition of HDAC2 in human A498 cells assessed as reduction in HDAC2 expression by Western blot analysis. It is filed as cell-based. The essentials:
(§2)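 40 μg protein (Bradford) resolved by SDS-PAGE, transferred to PVDF, blocked 1 h in milk or BSA. Primary antibody overnight, HRP secondary 1 h, ECL detection; β-actin as loading control.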
(Immunoblotting shows a protein as a band on a membrane.)

In experiment [9] the target is T1, Histone deacetylase 2. Put plainly: Inhibition of HDAC2 in human CAKI-1 cells assessed as reduction in HDAC2 expression by Western blot analysis. The format is cell-based. The essentials:
as §2

Experiment [10] concerns the target T4, Focal adhesion kinase 1. Put plainly: Inhibition of FAK in human A498 cells assessed as reduction in FAK phosphorylation by Western blot analysis. It is filed as cell-based. The essentials: as §2
Target sequence in this assay (Q05397 2-1052 limits assumed): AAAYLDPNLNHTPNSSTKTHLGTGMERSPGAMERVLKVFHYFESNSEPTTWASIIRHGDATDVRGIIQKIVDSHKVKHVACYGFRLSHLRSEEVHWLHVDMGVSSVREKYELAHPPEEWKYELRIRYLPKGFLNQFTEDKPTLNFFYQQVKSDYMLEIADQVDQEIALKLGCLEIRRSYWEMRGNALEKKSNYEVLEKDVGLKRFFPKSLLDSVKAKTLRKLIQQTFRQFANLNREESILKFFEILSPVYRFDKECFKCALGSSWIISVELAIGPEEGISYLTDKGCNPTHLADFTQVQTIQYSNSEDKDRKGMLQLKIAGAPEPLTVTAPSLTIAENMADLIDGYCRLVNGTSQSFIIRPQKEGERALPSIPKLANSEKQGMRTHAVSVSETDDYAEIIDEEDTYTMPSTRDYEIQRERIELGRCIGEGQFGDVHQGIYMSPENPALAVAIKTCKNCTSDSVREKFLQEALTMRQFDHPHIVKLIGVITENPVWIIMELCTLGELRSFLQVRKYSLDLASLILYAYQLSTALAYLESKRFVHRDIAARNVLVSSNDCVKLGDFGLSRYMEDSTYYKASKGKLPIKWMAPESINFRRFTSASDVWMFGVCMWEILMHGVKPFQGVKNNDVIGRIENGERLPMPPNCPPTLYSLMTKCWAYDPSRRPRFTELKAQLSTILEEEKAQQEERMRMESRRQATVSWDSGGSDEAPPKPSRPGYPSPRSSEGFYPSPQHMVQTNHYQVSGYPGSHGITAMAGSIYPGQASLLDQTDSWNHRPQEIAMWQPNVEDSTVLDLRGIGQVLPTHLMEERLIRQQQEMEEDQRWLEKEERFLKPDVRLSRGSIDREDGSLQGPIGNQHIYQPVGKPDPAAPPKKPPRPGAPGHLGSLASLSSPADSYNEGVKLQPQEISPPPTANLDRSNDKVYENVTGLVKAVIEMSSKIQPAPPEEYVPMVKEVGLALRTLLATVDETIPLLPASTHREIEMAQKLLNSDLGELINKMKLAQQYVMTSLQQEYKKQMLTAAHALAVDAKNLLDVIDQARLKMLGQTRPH
The target of experiment [11] is T4, Focal adhesion kinase 1. Put plainly: Inhibition of FAK in human CAKI-1 cells assessed as reduction in FAK phosphorylation by Western blot analysis. The format is cell-based. The procedure, abridged:
as §2
Target sequence in this assay (Q05397 2-1052 limits assumed): as above

Activity calls are given as the source filed them. The calls are words filed in the database; no cut-off is given here.

T1 sequence (Q92769 whole entry): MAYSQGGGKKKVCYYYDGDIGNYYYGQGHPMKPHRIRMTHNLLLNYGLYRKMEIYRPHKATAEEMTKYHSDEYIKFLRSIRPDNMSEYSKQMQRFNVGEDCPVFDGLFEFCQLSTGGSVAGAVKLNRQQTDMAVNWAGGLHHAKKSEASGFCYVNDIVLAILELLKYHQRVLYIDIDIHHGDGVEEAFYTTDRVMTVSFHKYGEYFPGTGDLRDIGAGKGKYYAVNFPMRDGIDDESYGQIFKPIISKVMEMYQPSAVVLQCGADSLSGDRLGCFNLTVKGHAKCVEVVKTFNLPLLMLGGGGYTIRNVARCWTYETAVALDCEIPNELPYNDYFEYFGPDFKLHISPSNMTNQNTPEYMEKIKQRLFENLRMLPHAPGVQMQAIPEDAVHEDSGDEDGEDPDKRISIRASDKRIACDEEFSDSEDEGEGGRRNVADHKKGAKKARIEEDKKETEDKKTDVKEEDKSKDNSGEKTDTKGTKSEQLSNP
Chain of Histone deacetylase 1 (Q13547 whole entry): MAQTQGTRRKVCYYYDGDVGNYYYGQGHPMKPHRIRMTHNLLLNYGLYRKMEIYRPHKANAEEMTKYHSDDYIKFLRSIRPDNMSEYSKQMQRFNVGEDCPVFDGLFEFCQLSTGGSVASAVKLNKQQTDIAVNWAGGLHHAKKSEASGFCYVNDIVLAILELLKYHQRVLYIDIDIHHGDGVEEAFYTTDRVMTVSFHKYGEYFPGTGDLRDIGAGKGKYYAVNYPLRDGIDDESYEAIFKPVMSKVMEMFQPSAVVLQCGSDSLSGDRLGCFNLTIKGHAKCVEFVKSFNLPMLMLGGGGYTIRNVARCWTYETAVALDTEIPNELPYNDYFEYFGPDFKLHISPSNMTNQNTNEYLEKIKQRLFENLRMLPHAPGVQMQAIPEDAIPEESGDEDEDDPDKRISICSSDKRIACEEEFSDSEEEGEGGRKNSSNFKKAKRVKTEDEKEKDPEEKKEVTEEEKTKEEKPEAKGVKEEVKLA
Chain of Histone deacetylase 3 (O15379 whole entry): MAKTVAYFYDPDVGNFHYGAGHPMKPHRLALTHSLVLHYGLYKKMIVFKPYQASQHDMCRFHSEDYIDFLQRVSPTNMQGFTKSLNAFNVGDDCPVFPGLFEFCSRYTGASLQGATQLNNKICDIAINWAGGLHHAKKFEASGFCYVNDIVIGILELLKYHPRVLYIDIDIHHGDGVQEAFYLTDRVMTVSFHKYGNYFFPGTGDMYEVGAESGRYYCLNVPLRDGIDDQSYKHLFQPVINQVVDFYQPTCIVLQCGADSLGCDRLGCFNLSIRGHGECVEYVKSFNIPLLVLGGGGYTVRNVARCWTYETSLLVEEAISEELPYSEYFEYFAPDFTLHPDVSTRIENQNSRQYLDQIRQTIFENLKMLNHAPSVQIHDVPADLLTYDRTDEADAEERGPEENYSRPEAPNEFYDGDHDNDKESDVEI

Regarding `C=CCn1c(SCCCCCC(=O)Nc2ccccc2N)nnc1-c1ccncc1`, the inhibition of growth at 10 µM turned out to be 90.5% in the experiment on HCT-116; 95.5% in the experiment on HT-29; 86.4% in the experiment with K562; 97.7% with A498 [1]; 95.4% in the experiment on CAKI-1 [2]. Besides, the inhibition in vitro at 10 µM in the experiment with KG-1 stood at 94.2%. The IC50 worked out at 1.19 µM in the experiment with A498 [3]; 1.34 µM in the experiment on CAKI-1 [4]; 31 µM at Histone deacetylase 1; 1.4 µM on Histone deacetylase 2 [5]; 11 µM on Histone deacetylase 3; 9.79 µM in experiment [6]. The IC50 on Histone deacetylase 8 was 5.86 µM; on Focal adhesion kinase 1 [7], 0.0143 µM. Further, the inhibition result at Histone deacetylase 2 [8], on Histone deacetylase 2 [9], at Focal adhesion kinase 1 [10] and on Focal adhesion kinase 1 [11] was “Active” each time.

As usually defined, the IC50 is the concentration at which inhibition is half-maximal.
